Measured values of several laboratories.
Protocols differ between the studies behind these lines.
DPP4: Dipeptidyl peptidase 4 (DPP4, Homo sapiens, UniProt P27487)
Stromelysin-2: Stromelysin-2 (Homo sapiens, UniProt P09238)
PRKAA2: 5'-AMP-activated protein kinase catalytic subunit alpha-2 (PRKAA2, Homo sapiens, UniProt P54646)
SULT1E1: Sulfotransferase 1E1 (SULT1E1, Homo sapiens, UniProt P49888)
PSMB6: Proteasome subunit beta type-6 (PSMB6, Homo sapiens, UniProt P28072)
CDK9 with cyclin T1: Cyclin-dependent kinase 9, with cyclin T1 (CDK9, Homo sapiens, UniProt P50750)

The remaining binding of COc1ncccc1-c1cnn2ccc(N3CCN(C(=O)OC(C)C)CC3)nc12 is reported as 13% (Ankyrin repeat and protein kinase domain-containing protein 1 (ANKK1, Homo sapiens, UniProt Q8NFD2); binding; competition with immobilised ligand; 1 µM).
CCOC(=O)c1ccc(OC(=O)CCCCCNC(=N)N)cc1 has an inhibition of 21% (DPP4; enzyme activity; inhibitor; 10 µM).
With CCN(CC)CCCC[C@H](NC(=O)[C@H](CC(C)C)NC(=O)[C@H](C)NC(=O)[C@H](Cc1ccccc1)NC(=O)c1ccc(C(C)(C)C)cc1)C(=O)N[C@@H](CO)C(=O)OC the ΔTm was 0.07 °C (SP140 (Homo sapiens, UniProt Q13342); thermal stability; DSF; 25 µM).
CN(C)C(=O)COC(=O)Cc1ccc(OC(=O)c2ccc(NC(=N)N)cc2)cc1 gave an inhibition of 29% (Stromelysin-2; enzyme activity; inhibitor; 10 µM).
The inhibition of O=C(Nc1cccnn1)N1CCN([C@@H]2CCOc3cc(C(F)(F)F)ccc32)CC1 is reported as -21% (C-X-C chemokine receptor type 4 (CXCR4, Homo sapiens, UniProt P61073); cell-free assay; 20 µM).
With Nc1ncc(-c2nc(N3CCOCC3)nc(N3CCOCC3)n2)c(C(F)F)n1 the remaining binding was 91% (PRKAA2; cell-free assay; competition with immobilised ligand; 10 µM).
COc1cc(Br)cc(Br)c1Oc1cc(Br)cc(Br)c1O has a Km of 1.09 µM (SULT1E1; enzyme activity; substrate).
N=C(N)c1ccc2cc(OC(=O)c3ccc(N=C(N)N)cc3)ccc2c1 gave an inhibition of 18% (DPP4; enzyme activity; inhibitor; 10 µM).
Nc1ccc(-c2nsc(=O)o2)cc1 has a kinact/KI of 1.09 M⁻¹ s⁻¹ (PSMB6; enzyme activity; inhibitor).
Cn1cc(-c2cc(F)cc(N3CCn4c(cc5c4CCCC5)C3=O)c2CO)cc(Nc2ccc(N3CCN(C4COC4)CC3)cn2)c1=O gave an inhibition of 12% (Serine/threonine-protein kinase Sgk2 (SGK2, Homo sapiens, UniProt Q9HBY8); enzyme activity; inhibitor; 0.1 µM).
C#Cc1n[nH]c2c(-c3cn([C@@H](C)c4ccccn4)c(=O)[nH]c3=O)cc(F)cc12 gave an inhibition of 8.9% (CDK9 with cyclin T1; enzyme activity; inhibitor; 0.1 µM).
With N#C[C@@H]1CC(F)(F)CN1C(=O)CNC(=O)c1ccnc2ccccc12 the inhibition was 35% (Prolyl endopeptidase FAP (FAP, Homo sapiens, UniProt Q12884); enzyme activity; inhibitor; 10 nM).
Cn1cc(-c2cccc(N3CCc4c(sc5c4CC(C)(C)C5)C3=O)c2CO)cc(Nc2ccncn2)c1=O gave an inhibition of 11% (Cyclin-dependent kinase 9, with cyclin K (CDK9, Homo sapiens, UniProt P50750); enzyme activity; inhibitor; 1 µM).
COc1ccc(S(=O)(=O)N(CC(=O)NO)CC(C)C)cc1 gave an inhibition of 63% (Stromelysin-2; enzyme activity; inhibitor; 1 µM).
For Cc1nn(C)cc1-c1nc2c(N3CCN(Cc4ccc(Cl)cc4)CC3)c(Cl)cnc2[nH]1, the remaining binding was 0.9% (PRKAA2; binding; competition with immobilised ligand; 1 µM).
With Oc1c(Br)cc(Br)cc1Oc1ccc(Br)cc1Br the Km was 8.87 µM (SULT1E1; enzyme activity; substrate).
The kinact/KI of Nc1cccc(-c2nsc(=O)o2)c1 is reported as 0.61 M⁻¹ s⁻¹ (PSMB6; enzyme activity; inhibitor).
For C#Cc1n[nH]c2c(-c3cn([C@@H](C)c4ccccc4)c(=O)[nH]c3=O)cc(F)cc12, the inhibition was -1.8% (CDK9 with cyclin T1; enzyme activity; inhibitor; 0.1 µM).
